Laboratory results published in ChEMBL document CHEMBL4014339, “Discovery of 1,4-Benzodiazepine-2,5-dione (BZD) Derivatives as Dual Nucleotide Binding Oligomerization Domain Containing 1/2 (NOD1/NOD2) Antagonists Sensitizing Paclitaxel (PTX) To Suppress Lewis Lung Carcinoma (LLC) Growth in Vivo” (J Med Chem, 2017).
Activity calls are given as the source filed them. The calls are words filed in the database; no cut-off is given here.

Key:
[1] = target: T1, Nucleotide-binding oligomerization domain-containing protein 1 (Homo sapiens) (UniProt Q9Y239); assay: Inhibition of NOD1 in human PBMC-derived macrophages assessed as reduction in C12-iE-DAP-stimulated TNFalpha mRNA expression preincubated for 1 hr followed by C12-iE-DAP stimulation for 90 mins by RT-qPCR analysis
T1 sequence (whole entry): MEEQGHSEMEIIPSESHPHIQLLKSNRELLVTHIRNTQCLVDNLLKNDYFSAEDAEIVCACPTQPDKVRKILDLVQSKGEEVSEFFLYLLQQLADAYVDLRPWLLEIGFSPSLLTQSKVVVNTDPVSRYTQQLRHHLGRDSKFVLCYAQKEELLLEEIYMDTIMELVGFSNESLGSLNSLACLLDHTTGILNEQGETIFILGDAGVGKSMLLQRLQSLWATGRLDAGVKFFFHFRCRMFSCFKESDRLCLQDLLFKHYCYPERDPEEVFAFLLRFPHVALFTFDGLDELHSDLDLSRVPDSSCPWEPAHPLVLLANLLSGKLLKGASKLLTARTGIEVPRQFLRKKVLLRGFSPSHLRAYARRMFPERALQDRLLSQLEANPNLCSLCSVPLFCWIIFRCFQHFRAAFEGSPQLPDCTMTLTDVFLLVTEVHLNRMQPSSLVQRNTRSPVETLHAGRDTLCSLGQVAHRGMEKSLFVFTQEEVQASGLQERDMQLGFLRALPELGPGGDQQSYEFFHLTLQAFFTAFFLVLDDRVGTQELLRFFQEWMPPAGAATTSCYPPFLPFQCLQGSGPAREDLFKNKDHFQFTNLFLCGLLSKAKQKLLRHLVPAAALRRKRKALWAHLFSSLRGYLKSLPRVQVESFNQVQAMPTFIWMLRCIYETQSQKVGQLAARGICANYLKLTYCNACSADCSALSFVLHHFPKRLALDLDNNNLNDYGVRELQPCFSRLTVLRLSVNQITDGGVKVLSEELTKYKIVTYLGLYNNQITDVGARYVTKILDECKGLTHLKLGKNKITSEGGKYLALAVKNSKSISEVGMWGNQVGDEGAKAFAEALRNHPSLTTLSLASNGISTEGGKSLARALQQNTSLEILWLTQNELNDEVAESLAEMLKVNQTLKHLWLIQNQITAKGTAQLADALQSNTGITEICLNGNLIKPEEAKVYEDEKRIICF
Summary of the method: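 Human CD14+ monocytes from donor PBMC, differentiated 7 days with M-CSF 20 ng/mL to macrophages; 1.0 × 10^6 cells pretreated 1 h with compound (final 0.1% DMSO), then C12-iE-DAP 500 ng/mL or MDP 5 μg/mL for 90 min. IL-6/TNF-α mRNA by qRT-PCR, normalized to GAPDH; stimulated response set to 100%.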

[2] = target: T2, Nucleotide-binding oligomerization domain-containing protein 2 (Homo sapiens, UniProt Q9HC29); assay: Inhibition of NOD2 in human PBMC-derived macrophages assessed as reduction in MDP-stimulated ERK phosphorylation at 1 to 10 uM preincubated for 1 hr followed by MDP stimulation for 1 hr by Western blot analysis
[3] = target: T1, Nucleotide-binding oligomerization domain-containing protein 1 (Homo sapiens); assay: Inhibition of NOD1 in human PBMC-derived macrophages assessed as reduction in C12-iE-DAP-stimulated p38 phosphorylation at 1 to 10 uM preincubated for 1 hr followed by C12-iE-DAP stimulation for 45 mins by Western blot analysis
[4] = target: T2, Nucleotide-binding oligomerization domain-containing protein 2; assay: Inhibition of human NOD2 expressed in HEK293 cells assessed as reduction in MDP-stimulated IL8 secretion preincubated with compound followed by MDP stimulation measured after 24 hrs by ELISA; type: cell-based
[5] = target: T2, Nucleotide-binding oligomerization domain-containing protein 2; assay: Antagonist activity at human NOD2 expressed in HEK-Blue cells assessed as inhibition of MDP-stimulated cell activation preincubated for 3 hrs followed by MDP addition measured after 20 hrs by SEAP reporter gene assay; type: cell-based
Summary of the method: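 HEK-Blue hNOD1 or hNOD2 cells preincubated with compound 3 h, then stimulated 20 h with C12-iE-DAP 50 ng/mL (NOD1) or MDP 100 ng/mL (NOD2); SEAP in supernatant quantified. Primary screen at 10 μM, hits repeated in triplicate; IC50 from dose-response, mean ± SD (n = 3), only for compounds reaching ≥50% inhibition at the screening concentration.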

[6] = target: T2, Nucleotide-binding oligomerization domain-containing protein 2; assay: Inhibition of NOD2 in human PBMC-derived macrophages assessed as reduction of MDP-mediated decrease in IkBalpha levels at 1 to 10 uM preincubated for 1 hr followed by MDP stimulation for 1 hr by Western blot analysis
[7] = target: Toll-like receptor 2 (Homo sapiens) (UniProt O60603); assay: Inhibition of human TLR2 expressed in HEK-Blue cells assessed as reduction in Pam3CSK4-stimulated SEAP release preincubated for 3 hrs followed by Pam3CSK4 addition measured after 20 hrs by spectrophotometric analysis; type: cell-based
[8] = target: T2, Nucleotide-binding oligomerization domain-containing protein 2; assay: Inhibition of NOD2 in human PBMC-derived macrophages assessed as reduction in MDP-stimulated JNK phosphorylation at 1 to 10 uM preincubated for 1 hr followed by MDP stimulation for 1 hr by Western blot analysis
[9] = target: T1, Nucleotide-binding oligomerization domain-containing protein 1 (Homo sapiens); assay: Inhibition of NOD1 in human PBMC-derived macrophages assessed as reduction in C12-iE-DAP-stimulated ERK phosphorylation at 1 to 10 uM preincubated for 1 hr followed by C12-iE-DAP stimulation for 45 mins by Western blot analysis
[10] = target: T1, Nucleotide-binding oligomerization domain-containing protein 1 (Homo sapiens); assay: Inhibition of NOD1 in human PBMC-derived macrophages assessed as reduction of C12-iE-DAP-mediated decrease in IkBalpha levels at 1 to 10 uM preincubated for 1 hr followed by C12-iE-DAP stimulation for 45 mins by Western blot analysis
[11] = target: T1, Nucleotide-binding oligomerization domain-containing protein 1 (Homo sapiens); assay: Inhibition of NOD1 in human PBMC-derived macrophages assessed as reduction in C12-iE-DAP-stimulated RIP2 phosphorylation at 1 to 10 uM preincubated for 1 hr followed by C12-iE-DAP stimulation for 45 mins by Western blot analysis
[12] = target: T2, Nucleotide-binding oligomerization domain-containing protein 2; assay: Inhibition of human NOD2 expressed in HEK293 cells assessed as reduction of MDP-mediated decrease in IkBalpha levels preincubated for 1 hr followed by MDP addition measured after 1 hr by Western blot analysis
[13] = target: Receptor-interacting serine/threonine-protein kinase 2 (Homo sapiens) (UniProt O43353); assay: Inhibition of recombinant human N-terminal GST tagged RIPK2 (1 to 299 residues) expressed in baculovirus infected Sf9 insect cells assessed as decrease in MBP phosphorylation at 10 uM preincubated with compound followed by ATP addition measured after 60 mins by ADP-Glo assay
Chain of Receptor-interacting serine/threonine-protein kinase 2 (Homo sapiens) (O43353 whole entry, the tested form may be a part): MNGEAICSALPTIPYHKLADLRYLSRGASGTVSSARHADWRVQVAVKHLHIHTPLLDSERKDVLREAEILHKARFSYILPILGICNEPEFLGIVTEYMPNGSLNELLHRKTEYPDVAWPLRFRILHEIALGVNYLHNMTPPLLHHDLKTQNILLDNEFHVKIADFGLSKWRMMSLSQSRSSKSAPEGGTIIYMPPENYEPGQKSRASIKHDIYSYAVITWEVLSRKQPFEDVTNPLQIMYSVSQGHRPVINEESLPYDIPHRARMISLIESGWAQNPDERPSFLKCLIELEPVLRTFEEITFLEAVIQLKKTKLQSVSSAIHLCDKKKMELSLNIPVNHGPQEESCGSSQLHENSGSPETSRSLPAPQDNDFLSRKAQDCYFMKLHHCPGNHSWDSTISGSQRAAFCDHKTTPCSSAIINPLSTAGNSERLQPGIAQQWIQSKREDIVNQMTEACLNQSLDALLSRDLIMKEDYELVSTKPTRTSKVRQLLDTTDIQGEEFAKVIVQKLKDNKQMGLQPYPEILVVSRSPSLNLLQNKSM

T2 sequence (Q9HC29 whole entry, the tested form may be a part): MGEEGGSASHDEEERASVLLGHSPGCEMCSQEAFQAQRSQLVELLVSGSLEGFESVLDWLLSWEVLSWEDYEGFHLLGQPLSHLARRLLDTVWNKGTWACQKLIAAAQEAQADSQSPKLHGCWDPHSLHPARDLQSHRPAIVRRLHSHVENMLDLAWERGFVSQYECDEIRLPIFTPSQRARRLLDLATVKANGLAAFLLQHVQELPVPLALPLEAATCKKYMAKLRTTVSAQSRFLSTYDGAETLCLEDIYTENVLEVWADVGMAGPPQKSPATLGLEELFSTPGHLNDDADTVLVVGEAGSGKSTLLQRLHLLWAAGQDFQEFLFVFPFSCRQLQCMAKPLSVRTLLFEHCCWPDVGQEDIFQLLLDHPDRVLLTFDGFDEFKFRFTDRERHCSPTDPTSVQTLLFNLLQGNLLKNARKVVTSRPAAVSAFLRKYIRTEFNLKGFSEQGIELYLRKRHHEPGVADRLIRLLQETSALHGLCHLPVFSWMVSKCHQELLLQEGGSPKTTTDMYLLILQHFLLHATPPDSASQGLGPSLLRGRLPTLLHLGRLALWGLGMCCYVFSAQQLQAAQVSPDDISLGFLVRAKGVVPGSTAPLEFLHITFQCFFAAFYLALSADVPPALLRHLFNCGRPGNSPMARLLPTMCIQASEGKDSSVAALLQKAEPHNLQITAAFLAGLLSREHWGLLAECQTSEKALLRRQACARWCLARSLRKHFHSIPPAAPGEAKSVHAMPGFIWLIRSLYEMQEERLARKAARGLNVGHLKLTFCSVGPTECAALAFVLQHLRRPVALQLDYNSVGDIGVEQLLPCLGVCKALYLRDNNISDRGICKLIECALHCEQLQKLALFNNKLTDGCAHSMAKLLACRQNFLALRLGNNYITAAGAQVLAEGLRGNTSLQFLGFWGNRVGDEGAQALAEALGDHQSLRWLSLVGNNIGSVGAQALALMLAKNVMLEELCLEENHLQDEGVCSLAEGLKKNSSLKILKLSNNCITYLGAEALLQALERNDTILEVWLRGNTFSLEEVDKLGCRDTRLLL
Chain of Toll-like receptor 2 (Homo sapiens) (O60603 whole entry, the tested form may be a part): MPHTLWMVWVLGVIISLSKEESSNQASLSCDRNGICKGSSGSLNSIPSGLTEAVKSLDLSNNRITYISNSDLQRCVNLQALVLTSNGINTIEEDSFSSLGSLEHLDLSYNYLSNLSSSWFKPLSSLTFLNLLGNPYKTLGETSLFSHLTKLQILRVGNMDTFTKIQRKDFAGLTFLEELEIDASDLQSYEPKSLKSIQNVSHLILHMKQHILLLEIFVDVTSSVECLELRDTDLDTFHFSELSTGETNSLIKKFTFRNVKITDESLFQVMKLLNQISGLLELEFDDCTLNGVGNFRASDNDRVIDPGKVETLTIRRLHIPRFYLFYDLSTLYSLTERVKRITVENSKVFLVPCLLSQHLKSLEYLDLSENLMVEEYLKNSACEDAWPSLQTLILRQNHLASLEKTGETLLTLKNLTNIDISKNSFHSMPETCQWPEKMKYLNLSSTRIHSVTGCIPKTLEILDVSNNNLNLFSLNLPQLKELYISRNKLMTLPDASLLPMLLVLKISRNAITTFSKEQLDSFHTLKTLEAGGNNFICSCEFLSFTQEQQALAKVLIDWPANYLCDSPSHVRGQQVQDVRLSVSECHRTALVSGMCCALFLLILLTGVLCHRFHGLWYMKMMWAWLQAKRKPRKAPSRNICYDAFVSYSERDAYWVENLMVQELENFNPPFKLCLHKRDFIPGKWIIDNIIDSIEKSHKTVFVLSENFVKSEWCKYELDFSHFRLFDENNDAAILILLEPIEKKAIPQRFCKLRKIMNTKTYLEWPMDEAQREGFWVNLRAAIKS

In the case of `CCCNC(=O)CC[C@H]1NC(=O)c2cc(Oc3cccc(N(C)C)c3)c(NC(=O)COCc3ccccc3)cc2NC1=O`, the inhibition [1] is reported as “Dose-dependent effect”, the inhibition [2] is reported as “Active” and the inhibition [3] is reported as “Active”. The inhibition [4] was “Dose-dependent effect”, the IC50 [5] was 4.16 µM and the inhibition [6] was “Active”. For the same compound, the inhibition [7] was “inactive”, the inhibition [8] was “Active” and the inhibition [9] was “Active”. For the same compound, the inhibition [10] was “Active”, the inhibition [11] was “Active” and the inhibition [12] was “Dose-dependent effect”. For the same compound, the inhibition [13] was “inactive”.
